ChEMBL document CHEMBL3997769, “Discovery and preclinical evaluation of 7-benzyl-N-(substituted)-pyrrolo[3,2-d]pyrimidin-4-amines as single agents with microtubule targeting effects along with triple-acting angiokinase inhibition as antitumor agents” (Bioorg Med Chem, 2017)
The source made the active and inactive calls. The rule behind the calls is not given here.

Tests used:
[1] = test system: SF-539; assay: Growth inhibition of human SF539 cells incubated for 48 hrs by sulforhodamine B assay; format: functional; settings: SF-539, 48 h
[2] = test system: HCT-15; assay: Growth inhibition of human HCT15 cells incubated for 48 hrs by sulforhodamine B assay; format: functional; settings: HCT-15, 48 h
[3] = test system: UACC-257; assay: Growth inhibition of human UACC257 cells incubated for 48 hrs by sulforhodamine B assay; format: functional; settings: UACC-257, 48 h
[4] = test system: IGROV-1; assay: Growth inhibition of human IGROV1 cells incubated for 48 hrs by sulforhodamine B assay; format: functional; settings: IGROV-1, 48 h
[5] = test system: DU-145; assay: Growth inhibition of human DU145 cells incubated for 48 hrs by sulforhodamine B assay; format: functional; settings: DU-145, 48 h
[6] = test system: M14; assay: Growth inhibition of human M14 cells incubated for 48 hrs by sulforhodamine B assay; format: functional; settings: M14, 48 h
[7] = test system: A549; assay: Growth inhibition of human A549/ATCC cells incubated for 48 hrs by sulforhodamine B assay; format: functional; settings: A549, 48 h
[8] = test system: Hs-578T; assay: Growth inhibition of human Hs578T cells incubated for 48 hrs by sulforhodamine B assay; format: functional
[9] = test system: UO-31; assay: Growth inhibition of human UO31 cells incubated for 48 hrs by sulforhodamine B assay; format: functional; settings: UO-31, 48 h
[10] = test system: MDA-MB-435; assay: Growth inhibition of human MDA-MB-435 cells incubated for 48 hrs by sulforhodamine B assay; format: functional; settings: MDA-MB-435, 48 h
[11] = test system: SK-MEL-5; assay: Growth inhibition of human SK-MEL-5 cells incubated for 48 hrs by sulforhodamine B assay; format: functional; settings: SK-MEL-5, 48 h
[12] = test system: A-431; assay: Cytotoxicity against human A431 cells; format: functional, cell-based
[13] = test system: SF-268; assay: Growth inhibition of human SF268 cells incubated for 48 hrs by sulforhodamine B assay; format: functional; settings: SF-268, 48 h
[14] = test system: Chorioallantoic membrane; assay: Antiangiogenic activity in Leghorn chicken egg chorioallantoic membrane assessed as inhibition of human VEGF-165/bFGF-induced blood vessels formation measured after 40 hrs by microscopic method; format: functional, tissue-based; settings: Gallus gallus
[15] = test system: PC-3; assay: Growth inhibition of human PC3 cells incubated for 48 hrs by sulforhodamine B assay; format: functional; settings: PC-3, 48 h
[16] = test system: NCI-H522; assay: Growth inhibition of human NCI-H522 cells incubated for 48 hrs by sulforhodamine B assay; format: functional; settings: NCI-H522, 48 h
[17] = test system: OVCAR-3; assay: Growth inhibition of human OVCAR3 cells incubated for 48 hrs by sulforhodamine B assay; format: functional; settings: OVCAR-3, 48 h
[18] = test system: Malme-3M; assay: Growth inhibition of human MALME-3M cells incubated for 48 hrs by sulforhodamine B assay; format: functional
[19] = test system: SNB-19; assay: Growth inhibition of human SNB19 cells incubated for 48 hrs by sulforhodamine B assay; format: functional; settings: SNB-19, 48 h
[20] = organism: Bos taurus; assay: Displacement of [3H]colchicine from bovine brain tubulin at 5 uM measured after 10 mins by liquid scintillation counting method relative to control
[21] = test system: BT-549; assay: Growth inhibition of human BT549 cells incubated for 48 hrs by sulforhodamine B assay; format: functional; settings: BT-549, 48 h
[22] = test system: 4T1; assay: Antitumor activity against luciferase/GFP-tagged mouse 4T1 cells implanted in Balb/cJ mouse assessed as reduction in lung metastasis at 50 mg/kg, ip administered three times weekly by fluorescence microscopic method; format: functional, organism-based
Outline: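 Orthotopic 4T1-Luc2-GFP allograft in the mammary fat pad of female BALB/cJ mice; IP treatment in 5% Pharmasolve/5% Solutol HS in saline began one week after implantation. At study end, lungs were excised from mice euthanized under isoflurane and imaged with a GFP-filter fluorescence dissecting microscope; GFP-positive metastases per lung counted. n = 9-10.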

[23] = test system: MDA-MB-231; assay: Growth inhibition of human MDA-MB-231 cells incubated for 48 hrs by sulforhodamine B assay; format: functional; settings: MDA-MB-231, 48 h

Question: COc1ccc(N(C)c2nc(C)nc3c(Cc4ccccc4)cn(C)c23)cc1.Cl was tested. Which GI50 [1] did it give?
Answer: 0.0254 µM

Question: What about the GI50 [2] of the same compound?
Answer: 0.0381 µM

Question: And the GI50 [3]?
Answer: 0.0782 µM

Question: And the GI50 [4]?
Answer: 0.0958 µM

Question: What about the GI50 [5] of the same compound?
Answer: 0.0444 µM

Question: What about the GI50 [6] of the same compound?
Answer: 0.0295 µM

Question: What about the GI50 [7] of the same compound?
Answer: 0.044 µM

Question: And the GI50 [8]?
Answer: 0.0623 µM

Question: And the GI50 [9]?
Answer: 0.209 µM

Question: What about the GI50 [10] of the same compound?
Answer: 0.0214 µM

Question: What about the GI50 [11] of the same compound?
Answer: 0.0542 µM

Question: What about the IC50 [12] of the same compound?
Answer: 1.2 µM

Question: And the GI50 [13]?
Answer: 0.35 µM

Question: And the IC50 [14]?
Answer: 2.2 µM

Question: And the GI50 [15]?
Answer: 0.0496 µM

Question: And the GI50 [16]?
Answer: 0.0239 µM

Question: What about the GI50 [17] of the same compound?
Answer: 0.0352 µM

Question: What about the GI50 [18] of the same compound?
Answer: 0.0177 µM

Question: And the GI50 [19]?
Answer: 0.0547 µM

Question: And the inhibition [20]?
Answer: 92%

Question: What about the GI50 [21] of the same compound?
Answer: 0.0482 µM

Question: What about the Activity [22] of the same compound?
Answer: Active

Question: What about the GI50 [23] of the same compound?
Answer: 0.0637 µM
